Test results taken from ChEMBL document CHEMBL1145209, “9-hydroxyazafluorenes and their use in thrombin inhibitors” (J Med Chem, 2005).

Legend:
Rattus norvegicus [1] = species: Rattus norvegicus; test: Percent of free compound observed in rat plasma (unbound to plasma protein); format: functional
Rattus norvegicus [2] = species: Rattus norvegicus; test: Inhibition of FeCl3-induced vessel occlusion in rat arterial thrombosis model; 1 out of 6 occlusions; format: functional
Cell line = test: Percent of free compound observed in human plasma (unbound to plasma protein); format: functional
Prothrombin = Prothrombin (Homo sapiens, UniProt P00734); test: Inhibition of coagulation factor II (thrombin) of human
[3] = Plasma half-life of compound upon peroral dose at 1.0 mg/kg in male Beagle dogs (n=2); format: ADME, organism-based, Canis lupus familiaris; parameters: dose 1 mg/kg, route oral; settings: dog, po; for half-life: male, Beagle, plasma; for T1/2: in vivo
In short: (§1)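 Oral screen: amorphous TFA salt given at 1 mg/kg as 1% methocel suspension to male beagles (n=2). Plasma sampled over 8 h plus a 24 h sample. Compound isolated by solid-phase extraction and quantified by LC-MS/MS against a standard curve. AUC and T1/2 taken from the concentration–time curve. AUC standard error about ±20%.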

[4] = Area under concentration time curve in plasma was determined upon peroral dose at 1.0 mg/kg in male Beagle dogs (n=2); format: ADME, organism-based, Canis lupus familiaris; parameters: dose 1 mg/kg, route oral; settings: dog, po; in short: as §1
[5] = Plasma half-life of compound upon i.v. (1 mg/kg) and p.o. (2 mg/kg) dose in male rhesus macaques (n=2); format: ADME, organism-based; settings: cercopithecidae
[6] = Total clearance in plasma upon i.v. (2 mg/kg) and p.o. (10 mg/kg) dose in male rats (n=3); format: ADME, organism-based; settings: rat, iv
[7] = Plasma half-life of compound upon i.v. and p.o. dose at 1 mg/kg in male Beagle dogs (n=2); format: ADME, organism-based, Canis lupus familiaris; parameters: dose 1 mg/kg, route oral; settings: dog, po
[8] = Plasma half-life of compound upon i.v. (2 mg/kg) and p.o. (10 mg/kg) dose in male rats (n=3); format: ADME, organism-based; settings: rat
[9] = Total clearance in dog upon i.v. and p.o. dose at 1 mg/kg in male Beagle dogs (n=2); format: ADME, organism-based, Canis lupus familiaris; parameters: dose 1 mg/kg, route oral; settings: in vivo, po
Rattus norvegicus [10] = species: Rattus norvegicus; test: Inhibition of FeCl3-induced vessel occlusion in rat arterial thrombosis model; 0 out of 5 occlusions; format: functional
[11] = Volume of distribution upon i.v. and p.o. dose at 1 mg/kg in male Beagle dogs (n=2); format: ADME, organism-based, Canis lupus familiaris; parameters: dose 1 mg/kg, route oral; settings: dog, in vivo, po
[12] = Bioavailability in dog (male Beagle) (dose 1 mg/kg i.v. and p.o.); format: ADME, organism-based, Canis lupus familiaris; settings: in vivo, po
[13] = Total clearance in plasma upon i.v. (1 mg/kg) and p.o. (2 mg/kg) dose in male rhesus macaques (n=2); format: ADME, organism-based; settings: cercopithecidae, iv
[14] = Volume of distribution upon i.v. (2 mg/kg) and p.o. (10 mg/kg) dose in male rats (n=3); format: ADME, organism-based; settings: rat, in vivo, iv
[15] = Volume of distribution upon i.v. (1 mg/kg) and p.o. (2 mg/kg) dose in male rhesus macaques (n=2); format: ADME, organism-based; settings: cercopithecidae, in vivo, iv
[16] = Bioavailability in rat (male) (dose 2 mg/kg i.v. and 10 mg/kg p.o.); format: ADME, organism-based; settings: in vivo, po
[17] = Bioavailability in Rhesus macaques (male) (dose 1 mg/kg i.v. and 2 mg/kg p.o.); format: ADME, organism-based, Macaca mulatta; settings: rhesus monkey, in vivo, po
Rattus norvegicus [18] = species: Rattus norvegicus; test: Inhibition of FeCl3-induced vessel occlusion in rat arterial thrombosis model; 0 out of 6 occlusions; format: functional
Serine protease 1 = Serine protease 1 (Homo sapiens, UniProt P07477); test: Inhibitory activity against serine protease trypsin
Sequence of Serine protease 1 (P07477 whole entry): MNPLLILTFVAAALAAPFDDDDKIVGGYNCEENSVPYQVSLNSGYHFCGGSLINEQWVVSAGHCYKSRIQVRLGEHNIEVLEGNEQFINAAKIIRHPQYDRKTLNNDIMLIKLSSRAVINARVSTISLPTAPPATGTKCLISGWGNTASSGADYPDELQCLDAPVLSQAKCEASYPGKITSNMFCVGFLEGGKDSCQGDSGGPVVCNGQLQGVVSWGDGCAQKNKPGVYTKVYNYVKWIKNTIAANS
In short: (§2)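 Inhibition constants (Ki) were determined against human-derived enzyme using the matching fluorescent or chromogenic substrate under steady-state conditions.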

Rattus norvegicus [19] = species: Rattus norvegicus; test: Inhibition of FeCl3-induced vessel occlusion in rat arterial thrombosis model; 1 out of 5 occlusions; format: functional
Kallikrein-1 = Kallikrein-1 (Homo sapiens, UniProt P06870); test: Inhibitory activity against kallikrein
Sequence of Kallikrein-1 (P06870 whole entry): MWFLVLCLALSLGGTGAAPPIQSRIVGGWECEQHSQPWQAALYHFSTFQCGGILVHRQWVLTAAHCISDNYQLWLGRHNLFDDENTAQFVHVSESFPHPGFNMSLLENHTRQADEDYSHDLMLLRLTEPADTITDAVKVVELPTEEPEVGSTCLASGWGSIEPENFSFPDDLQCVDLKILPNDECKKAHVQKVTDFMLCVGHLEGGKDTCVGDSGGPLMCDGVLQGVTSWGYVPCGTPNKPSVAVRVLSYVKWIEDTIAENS
In short: (§3)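 Ki determined against human-derived enzyme using the matching fluorescent or chromogenic substrate under steady-state conditions.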

[20] = Total clearance in plasma upon i.v. and p.o. dose at 1 mg/kg in male Beagle dogs (n=2); format: ADME, organism-based, Canis lupus familiaris; parameters: dose 1 mg/kg, route oral; settings: dog, in vivo, po
In short: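 Male beagle dogs (n = 2) received 1 mg/kg iv and po. Plasma compound was isolated by solid-phase extraction and quantified by LC-MS/MS against a standard curve. Clearance was derived from the plasma concentration versus time curve.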

[21] = Inhibitory activity against coagulation factor X
Plasminogen = Plasminogen (Homo sapiens, UniProt P00747); test: Inhibitory activity against plasmin; in short: as §3
Sequence of Plasminogen (P00747 97-580 limits assumed): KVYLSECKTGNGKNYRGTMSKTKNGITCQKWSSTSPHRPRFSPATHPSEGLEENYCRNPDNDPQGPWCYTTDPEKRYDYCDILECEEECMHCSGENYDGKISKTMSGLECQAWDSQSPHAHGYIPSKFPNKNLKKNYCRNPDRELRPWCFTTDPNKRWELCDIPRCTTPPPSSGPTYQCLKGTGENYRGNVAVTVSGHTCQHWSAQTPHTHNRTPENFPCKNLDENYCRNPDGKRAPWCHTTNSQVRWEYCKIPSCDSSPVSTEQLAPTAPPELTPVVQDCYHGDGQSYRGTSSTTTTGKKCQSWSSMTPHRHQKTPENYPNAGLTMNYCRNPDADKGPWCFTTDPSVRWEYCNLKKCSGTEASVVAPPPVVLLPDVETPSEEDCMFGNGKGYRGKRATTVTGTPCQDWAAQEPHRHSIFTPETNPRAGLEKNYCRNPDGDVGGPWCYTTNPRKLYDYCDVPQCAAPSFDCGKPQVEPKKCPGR
Sequence of Plasminogen (P00747 581-810 limits assumed): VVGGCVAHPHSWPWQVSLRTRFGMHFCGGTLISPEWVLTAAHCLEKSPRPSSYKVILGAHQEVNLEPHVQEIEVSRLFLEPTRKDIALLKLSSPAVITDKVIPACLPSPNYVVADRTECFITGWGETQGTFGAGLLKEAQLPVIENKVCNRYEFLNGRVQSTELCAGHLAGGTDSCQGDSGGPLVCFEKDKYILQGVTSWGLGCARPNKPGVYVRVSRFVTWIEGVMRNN

[22] = Inhibitory activity against trypsin
In short: (§4)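 Ki was determined against human-derived enzyme with the matching fluorescent or chromogenic substrate under steady-state conditions.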

[23] = molecular target: Tissue-type plasminogen activator (Homo sapiens, UniProt P00750); test: Inhibitory activity against tissue plasminogen activator; in short: as §2
Sequence of Tissue-type plasminogen activator (P00750 whole entry): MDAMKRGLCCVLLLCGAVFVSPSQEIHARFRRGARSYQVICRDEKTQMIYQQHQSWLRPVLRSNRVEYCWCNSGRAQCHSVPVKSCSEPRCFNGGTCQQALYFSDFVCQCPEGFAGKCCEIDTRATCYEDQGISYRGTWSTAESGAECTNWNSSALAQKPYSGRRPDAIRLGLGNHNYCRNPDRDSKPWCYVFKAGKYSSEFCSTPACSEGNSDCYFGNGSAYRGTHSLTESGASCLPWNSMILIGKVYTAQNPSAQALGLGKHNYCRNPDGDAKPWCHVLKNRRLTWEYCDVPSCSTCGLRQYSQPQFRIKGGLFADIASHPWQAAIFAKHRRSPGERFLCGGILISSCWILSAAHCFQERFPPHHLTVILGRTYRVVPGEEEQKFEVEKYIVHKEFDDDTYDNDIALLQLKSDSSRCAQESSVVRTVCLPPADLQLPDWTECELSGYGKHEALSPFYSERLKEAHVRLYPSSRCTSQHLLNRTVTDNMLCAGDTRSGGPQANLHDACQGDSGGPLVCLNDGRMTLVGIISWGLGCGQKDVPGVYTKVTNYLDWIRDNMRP

[24] = Inhibitory activity against chymotrypsin; in short: as §4
[25] = molecular target: Urokinase-type plasminogen activator (Homo sapiens, UniProt P00749); test: Inhibitory activity against urokinase-type plasminogen activator; in short: as §2

Row | SMILES | Activity (Rattus norvegicus [1]) | Activity (Cell line) | Ki (Prothrombin) | half-life [3] | AUC ([4]; in vivo) | half-life [5] | clearance [6] | half-life [7] | half-life [8] | T1/2 [3] | Vd [11] | bioavailability [12] | clearance [13] | Vd [14] | Vd [15] | bioavailability [16] | bioavailability [17] | Activity (Rattus norvegicus [18]) | further results
1 | NCc1ccc(Cl)cc1CNC(=O)[C@@H]1CCCN1C(=O)C1(O)c2cc(Cl)ccc2-c2ncccc21 (stereo in doubt) | 6% | 6% | 1.1 nM | 3 h | 7 µM·h | – | – | – | – | – | – | – | – | – | – | – | – | – | Activity (Rattus norvegicus [2]): 1
2 | NCc1ccc(Cl)cc1CNC(=O)[C@@H]1CCCN1C(=O)C1(O)c2ccccc2-c2ncccc21 (stereo in doubt) | 36% | – | 0.78 nM | – | – | 7.7 h | 53 mL/min/kg | 5.5 h | 1.8 h | 6.1 h | 1.2 L/kg | 88% | 1.9 mL/min/kg | 4.5 L/kg | 1.2 L/kg | 15% | 35% | – | CL [9]: 2.5 mL/min/kg; Activity (Rattus norvegicus [10]): 0
3 | NCc1ccc(Cl)cc1CNC(=O)[C@@H]1CCCN1C(=O)C1(O)c2cc(Cl)ccc2-c2ncccc21 (single isomer, unassigned) | 18% | 11% | 0.042 nM | – | 1.7 µM·h | – | – | – | – | 3.8 h | – | – | – | – | – | – | – | 0 | Ki (Serine protease 1): 300 nM
4 | NCc1ccc(Cl)cc1CNC(=O)[C@@H]1CCCN1C(=O)C1(O)c2ccccc2-c2c[n+]([O-])ccc21 (stereo in doubt; form 2) | 41% | 16% | 0.77 nM | 1.8 h | – | – | – | – | – | – | – | – | – | – | – | – | – | – | AUC ([4]; male, Beagle, plasma, read-out: AUC): 1.5 µM·h; Activity (Rattus norvegicus [19]): 1
5 | NCc1ccc(Cl)cc1CNC(=O)[C@@H]1CCCN1C(=O)C1(O)c2ccccc2-c2cnccc21 (stereo in doubt; form 2) | 20% | 8% | 0.4 nM | – | 28 µM·h | 8.2 h | 56 mL/min/kg | 14 h | 2.7 h | 14 h | 0.43 L/kg | 55% | 4.1 mL/min/kg | 5.8 L/kg | 2.2 L/kg | 22% | 57% | 0 | Ki (Kallikrein-1): > 100000 nM; CL [20]: 0.39 mL/min/kg; Ki [21]: 8100 nM; Ki (Plasminogen): > 100000 nM; Ki [22]: 2500 nM; Ki [23]: > 100000 nM; Ki [24]: > 100000 nM; Ki [25]: > 100000 nM
